In ChEMBL document CHEMBL3853297, “Synthesis and biological evaluation of 4-(2-fluorophenoxy)-3,3'-bipyridine derivatives as potential c-met inhibitors” (Eur J Med Chem, 2016):

Columns and labels:
[1] = Cytotoxicity against human MKN45 cells after 72 hrs by MTT assay; conditions: MKN-45, 72 h
[2] = Cytotoxicity against human A549 cells after 72 hrs by MTT assay; conditions: A549, 72 h
[3] = Cytotoxicity against human HT-29 cells after 72 hrs by MTT assay; format: functional, cell-based; conditions: HT-29, 72 h
Outline: (§1)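 Cells grown in MEM with 10% FBS; about 4×10^3 cells per well of 96-well plate, 24 h at 37 °C, 5% CO2, then test compounds at indicated final concentrations for 72 h. Each tested three times; IC50 as mean ± SD.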

[4] = Cytotoxicity against human MDA-MB-231 cells after 72 hrs by MTT assay; format: functional, cell-based; conditions: MDA-MB-231, 72 h; outline: as §1

| SMILES | IC50 [1] [nM] | IC50 [2] [nM] | IC50 [3] [nM] | IC50 [4] [nM] |
| --- | --- | --- | --- | --- |
| O=C(Nc1ccc(Oc2ccncc2-c2cccnc2)c(F)c1)c1nn(-c2ccc(F)cc2)c(=O)c2ccccc12 | 320 | 820 | 990 | – |
| O=C(Nc1ccc(Oc2ccncc2-c2cccnc2)c(F)c1)C1=NN(c2ccc(F)c(F)c2)c2ccccc2S1(=O)=O | 90 | 1300 | 1550 | 34 |
| O=C(Nc1ccc(Oc2ccncc2-c2cccnc2)c(F)c1)c1ccnn(-c2ccc(F)cc2)c1=O | 3120 | 2880 | 4770 | 5200 |
| COc1ccc(-n2nc(C(=O)Nc3ccc(Oc4ccncc4-c4cccnc4)c(F)c3)c(=O)n(C)c2=O)c(OC)c1 | 2820 | 890 | 890 | 3270 |
| Cn1cc(-c2ccc(F)cc2)cc(C(=O)Nc2ccc(Oc3ccncc3-c3cccnc3)c(F)c2)c1=O | 7100 | 8300 | 11200 | 11900 |
| O=C(Nc1ccc(Oc2ccncc2-c2cccnc2)c(F)c1)c1nn(-c2cccc(F)c2)c(=O)c2ccccc12 | 27 | 1750 | 410 | 72 |
| COc1ccc(Nc2cc(Nc3ccc(Oc4ccncc4-c4cccnc4)c(F)c3)ncn2)cc1 | 1010 | 2140 | 4110 | – |
| Cn1cc(-c2ccccc2)cc(C(=O)Nc2ccc(Oc3ccncc3-c3cccnc3)c(F)c2)c1=O | 5400 | 7600 | 7420 | 9500 |
| Cn1c(=O)c(C(=O)Nc2ccc(Oc3ccncc3-c3cccnc3)c(F)c2)nn(-c2cccc(C(F)(F)F)c2)c1=O | 1950 | 460 | 510 | 3980 |
| Cn1c(=O)c(C(=O)Nc2ccc(Oc3ccncc3-c3cccnc3)c(F)c2)nn(-c2ccc(F)c(Cl)c2)c1=O | 10100 | 12500 | 4780 | 11300 |
| Fc1ccc(Nc2cc(Nc3ccc(Oc4ccncc4-c4cccnc4)c(F)c3)ncn2)cc1 | 160 | 710 | 330 | 14100 |
| Cn1c(=O)c(C(=O)Nc2ccc(Oc3ccncc3-c3cccnc3)c(F)c2)nn(-c2ccccc2F)c1=O | 4780 | 610 | 2100 | 6760 |
| Cn1c(=O)c(C(=O)Nc2ccc(Oc3ccncc3-c3cccnc3)c(F)c2)nn(-c2ccc(Cl)cc2)c1=O | 1600 | 930 | 440 | 3220 |
| Fc1ccc(Nc2cc(Nc3ccc(Oc4ccncc4-c4cccnc4)c(F)c3)ncn2)cc1F | 80 | 7630 | 2320 | 6770 |
| O=C(Nc1ccc(Oc2ccncc2-c2cccnc2)c(F)c1)c1ccnn(-c2ccc(Cl)cc2)c1=O | 4230 | 6560 | 4560 | 4840 |
| Cn1c(=O)c(C(=O)Nc2ccc(Oc3ccncc3-c3cccnc3)c(F)c2)nn(-c2c(Cl)cccc2Cl)c1=O | 3930 | 720 | 780 | 9690 |
| O=C(Nc1ccc(Oc2ccncc2-c2cccnc2)c(F)c1)c1nn(-c2ccccc2)c(=O)c2ccccc12 | 90 | 7900 | 1240 | 8200 |
| Fc1cc(Nc2cc(Nc3cccc(Cl)c3)ncn2)ccc1Oc1ccncc1-c1cccnc1 | 30 | 180 | 690 | 90 |
| O=C(Nc1ccc(Oc2ccncc2-c2cccnc2)c(F)c1)c1nn(-c2ccc(Cl)cc2)c(=O)c2ccccc12 | 430 | 1020 | 710 | – |
| COc1ccc(-n2nc(C(=O)Nc3ccc(Oc4ccncc4-c4cccnc4)c(F)c3)c3ccccc3c2=O)cc1 | 740 | 6800 | – | 10400 |
| Fc1cc(Nc2cc(Nc3ccc(Cl)cc3)ncn2)ccc1Oc1ccncc1-c1cccnc1 | 240 | 1610 | 980 | – |
| O=C(Nc1ccc(Oc2ccncc2-c2cccnc2)c(F)c1)C1=NN(c2cccc(F)c2)c2ccccc2S1(=O)=O | 3 | 900 | 430 | 10 |
| COc1cc(Nc2cc(Nc3ccc(Oc4ccncc4-c4cccnc4)c(F)c3)ncn2)cc(OC)c1 | 1750 | 560 | 1130 | 4240 |
| Fc1cc(Nc2cc(Nc3ccccc3)ncn2)ccc1Oc1ccncc1-c1cccnc1 | 6300 | 410 | 880 | 2740 |
| O=C(Nc1ccc(Oc2ccncc2-c2cccnc2)c(F)c1)C1=NN(c2ccccc2C(F)(F)F)c2ccccc2S1(=O)=O | 27 | 120 | 190 | 46 |
